Calls of active or inactive are those of the source. No cut-off for these calls is given here. Some results are limits rather than exact numbers.

The subject of data set [1] is Rattus norvegicus. Description: In vivo antagonist activity at androgen receptor in immature Sprague-Dawley rat prostate weight model assessed as testosterone propionate-induced weight of seminal vesicles over full body weight at 10 mg/kg, po qd administered for 4 days. It counts as functional. Details: scale not given: the % may be the effect or the level left. In a few lines:
(§1)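 Immature rat prostate weight PK/PD model. Oral dosing once daily at 1 or 10 mg/kg for 4 days. Seminal vesicle weight expressed as % of full body weight, n=3, scaled so testosterone-treated control = 100% and sham = 10%.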

Data set [2] relates to Rattus norvegicus. The data set can be described thus: In vivo antagonist activity at androgen receptor in immature Sprague-Dawley rat prostate weight model assessed as testosterone propionate-induced weight of seminal vesicles over full body weight at 1 mg/kg, po qd administered for 4 days. Type of data set: functional. Also on record: scale not given: the % may be the effect or the level left. In a few lines: as §1

Data set [3] addresses T1, Androgen receptor (Homo sapiens, UniProt P10275).
T1 sequence (P10275 whole entry): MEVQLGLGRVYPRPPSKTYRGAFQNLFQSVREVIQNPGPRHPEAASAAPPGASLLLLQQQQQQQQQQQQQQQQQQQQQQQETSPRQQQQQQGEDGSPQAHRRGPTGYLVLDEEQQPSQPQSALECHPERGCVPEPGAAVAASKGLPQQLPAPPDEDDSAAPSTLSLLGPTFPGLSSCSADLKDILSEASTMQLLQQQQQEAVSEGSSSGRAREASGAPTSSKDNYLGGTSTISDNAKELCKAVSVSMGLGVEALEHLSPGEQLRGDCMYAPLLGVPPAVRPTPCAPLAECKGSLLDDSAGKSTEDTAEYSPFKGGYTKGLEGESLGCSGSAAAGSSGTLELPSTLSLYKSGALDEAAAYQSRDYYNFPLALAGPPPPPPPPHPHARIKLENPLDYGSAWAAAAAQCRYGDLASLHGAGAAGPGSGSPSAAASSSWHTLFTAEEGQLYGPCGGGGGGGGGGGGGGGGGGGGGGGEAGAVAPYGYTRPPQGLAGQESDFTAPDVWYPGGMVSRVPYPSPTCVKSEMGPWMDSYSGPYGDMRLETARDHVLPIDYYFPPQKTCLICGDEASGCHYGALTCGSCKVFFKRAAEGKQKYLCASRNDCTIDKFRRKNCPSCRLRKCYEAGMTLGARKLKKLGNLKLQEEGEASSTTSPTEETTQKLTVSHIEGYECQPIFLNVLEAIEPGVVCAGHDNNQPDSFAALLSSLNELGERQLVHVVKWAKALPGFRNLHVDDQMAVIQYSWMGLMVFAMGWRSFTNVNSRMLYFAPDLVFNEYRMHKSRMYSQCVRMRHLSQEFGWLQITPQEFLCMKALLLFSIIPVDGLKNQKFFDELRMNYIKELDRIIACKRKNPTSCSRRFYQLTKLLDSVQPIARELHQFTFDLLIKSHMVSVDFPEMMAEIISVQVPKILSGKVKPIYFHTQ
Description: Antagonist activity at androgen receptor in human MDA-MB-453 cells assessed as inhibition of DHT-induced PSA expression by alkaline phosphatase reporter gene assay. Type of data set: cell-based. On the technique in general: Reporter assays use an easily measured gene product as a stand-in for the process of interest.

The nature of data set [4]: Plasma concentration in immature Sprague-Dawley rat prostate weight model at 1 mg/kg, po qd administered for 4 days measured 2 hrs post last dose on day 4. It counts as ADME, organism-based. The method in brief: (§2)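 Immature rat prostate weight model, oral dosing once daily at 1 or 10 mg/kg for 4 days. Plasma drug concentration (µM) measured 2 hours post-dose on day 4, n=3.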

In data set [5] the target is T1, Androgen receptor. Description: Displacement of [3H]-DHT from androgen receptor in human MDA-MB-453 cells after 90 mins by TopCount analysis. It counts as cell-based.
The nature of data set [6]: Plasma concentration in immature Sprague-Dawley rat prostate weight model at 10 mg/kg, po qd administered for 4 days measured 2 hrs post last dose on day 4. Type of data set: ADME, organism-based. The method in brief:
as §2

Data set [7] concerns CWR22. Description: Antitumor activity against human CWR22 cells in Balb/c athymic (nu/nu) mouse CWR22-BMSLD1 prostate cancer xenograft model assessed as tumor growth inhibition at 150 mg/kg, po qd administered for 35 days measured from day 10 to 35 during compound dosing. It counts as functional, organism-based. The method in brief:
(§3)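 CWR22-BMSLD1 human prostate cancer xenograft. Oral once-daily dosing at 90 mg/kg for 45 days, or at 150 mg/kg for 35 days, with a vehicle group. Median tumor volume (mm3) tracked against days post implant.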

The subject of data set [8] is CWR22. The data set can be described thus: Antitumor activity against human CWR22 cells in Balb/c athymic (nu/nu) mouse CWR22-BMSLD1 prostate cancer xenograft model assessed as tumor growth inhibition at 150 mg/kg, po qd measured for 10 days during compound dosing. Type of data set: functional, organism-based. In a few lines:
as §3
In general terms: Xenograft models place foreign cells or tissue in a host animal.

Data set [9] is described as follows: Protein binding in mouse serum. Type of data set: ADME, cell-free. To be noted: read-out: PB.

As for `C[C@]12O[C@@](C)(C[C@H]1NS(C)(=O)=O)[C@H]1C(=O)N(c3ccc(C#N)c(C(F)(F)F)c3)C(=O)[C@H]12`, the Activity in the data set with Rattus norvegicus [1] is reported as 26%; in the data set on Rattus norvegicus [2], 64%. In addition, the IC50 at Androgen receptor [3] was 20 nM. In addition, the concentration at 2 h was determined as 290 nM in [4] and 4000 nM in [6]. Besides, at Androgen receptor [5], affinity was put at a Ki of 12 nM.

For `CC12C[C@H](O)[C@](C)(O1)[C@@H]1C(=O)N(c3ccc(C#N)c(I)c3)C(=O)[C@@H]12` (single isomer, unassigned), the IC50 at Androgen receptor [3] came to 10 nM. Moreover, on Androgen receptor [5], affinity was put at a Ki of 8 nM.

In the case of `C[C@]12O[C@@](C)(C[C@H]1NS(=O)(=O)c1ccccc1F)[C@H]1C(=O)N(c3ccc(C#N)c(C(F)(F)F)c3)C(=O)[C@H]12`, the Activity is on record as 24% in the data set with Rattus norvegicus [1] and 56% in the data set on Rattus norvegicus [2]. The concentration for half-maximal inhibition (IC50) at Androgen receptor [3] is 10 nM. Also, the concentration at 2 h was determined as 160 nM in data set [4] and 1900 nM in data set [6]. The Ki on Androgen receptor [5] stood at 1 nM.

With `C[C@]12O[C@@](C)(C[C@H]1NS(=O)(=O)c1ccccc1)[C@H]1C(=O)N(c3ccc(C#N)c(C(F)(F)F)c3)C(=O)[C@H]12`, the results for the Activity with Rattus norvegicus [1] and with Rattus norvegicus [2] were 31% and 63%, respectively. Further, the IC50 at Androgen receptor [3] is 1 nM. Also, the results for the concentration at 2 h in [4] and in data set [6] were 230 nM and 2400 nM, respectively. The molecule further showed a Ki on Androgen receptor [5] of 10 nM.

Turning to `C[C@]12O[C@@](C)(C[C@H]1NS(=O)(=O)c1cccnc1)[C@H]1C(=O)N(c3ccc(C#N)c(C(F)(F)F)c3)C(=O)[C@H]12`, the Activity turned out to be 23% in the data set on Rattus norvegicus [1] and 44% with Rattus norvegicus [2]. In addition, on Androgen receptor [3], the IC50 was 7 nM. Moreover, the concentration at 2 h in data set [4] came out at 50 nM; in data set [6], 520 nM. On Androgen receptor [5], the Ki was determined as 2 nM.

On to `C[C@]12O[C@@](C)(C[C@H]1C(=O)O)[C@H]1C(=O)N(c3ccc(C#N)c(C(F)(F)F)c3)C(=O)[C@H]12`, for which the half-inhibitory concentration (IC50) on Androgen receptor [3] is more than 5000 nM. This molecule came in with a Ki at Androgen receptor [5] of 1600 nM.

For the molecule `CC(O)(CS(=O)(=O)c1ccc(F)cc1)C(=O)Nc1ccc(C#N)c(C(F)(F)F)c1` (stereo not drawn) [BICALUTAMIDE], the figures for the Activity in the data set with Rattus norvegicus [1] and in the data set with Rattus norvegicus [2] were 41% and 69%, respectively. Moreover, in the data set on CWR22 [7], the TGI result is “inactive”. Besides, the concentration at 2 h in data set [4] was 2300 nM; in [6], 9500 nM. In addition, the TGI result in the data set with CWR22 [8] was “Active”.

In the case of `CNS(=O)(=O)N[C@@H]1C[C@]2(C)O[C@]1(C)[C@@H]1C(=O)N(c3ccc(C#N)c(C(F)(F)F)c3)C(=O)[C@@H]12`, the Activity is listed as 36% in the data set with Rattus norvegicus [1] and 89% with Rattus norvegicus [2]. In addition, at Androgen receptor [3], the IC50 stood at 34 nM. The concentration at 2 h in data set [4] stood at 10 nM; in data set [6], 230 nM. On Androgen receptor [5], this molecule displayed a Ki of 50 nM.

For `CC(C)OC(=O)[C@@H]1C[C@]2(C)O[C@]1(C)[C@@H]1C(=O)N(c3ccc(C#N)c(C(F)(F)F)c3)C(=O)[C@@H]12`, at Androgen receptor [3], the IC50 is 22 nM. Affinity at Androgen receptor [5] was put at a Ki of 23 nM.

As to `CN(C(=O)[C@@H]1C[C@]2(C)O[C@]1(C)[C@@H]1C(=O)N(c3ccc(C#N)c(C(F)(F)F)c3)C(=O)[C@@H]12)c1ccccc1`, the Activity turned out to be 43% in the data set on Rattus norvegicus [1] and 88% with Rattus norvegicus [2]. Further, the half-inhibitory concentration (IC50) at Androgen receptor [3] came to 34 nM. Further, the concentration at 2 h amounted to 1800 nM in [4] and 12000 nM in data set [6]. Also, the inhibition constant Ki at Androgen receptor [5] amounted to 50 nM.

As to `CC(C)NC(=O)N[C@@H]1C[C@]2(C)O[C@]1(C)[C@@H]1C(=O)N(c3ccc(C#N)c(C(F)(F)F)c3)C(=O)[C@@H]12`, the Activity in the data set with Rattus norvegicus [1] is 56%; in the data set with Rattus norvegicus [2], 115%. The fraction unbound in data set [9] was less than 0.01. Also, the concentration for half-maximal inhibition (IC50) at Androgen receptor [3] came out at 60 nM. Moreover, the concentration at 2 h is 8300 nM in [4] and 60000 nM in data set [6]. The same molecule showed an inhibition constant (Ki) on Androgen receptor [5] of 31 nM.

`C[C@]12O[C@@](C)(C[C@H]1N)[C@H]1C(=O)N(c3ccc(C#N)c(C(F)(F)F)c3)C(=O)[C@H]12`: the Activity in the data set on Rattus norvegicus [1] and in the data set on Rattus norvegicus [2] was 89% in each case. The IC50 on Androgen receptor [3] came out at 60 nM. Besides, the values for the concentration at 2 h in data set [4] and in data set [6] were 80 nM and 480 nM, respectively. The Ki at Androgen receptor [5] is 31 nM.

For the molecule `CCC(=O)N[C@@H]1C[C@]2(C)O[C@]1(C)[C@@H]1C(=O)N(c3ccc(C#N)c(C(F)(F)F)c3)C(=O)[C@@H]12`, the values for the Activity with Rattus norvegicus [1] and in the data set on Rattus norvegicus [2] were 34% and 87%, respectively. The fraction unbound in data set [9] was less than 0.01. Moreover, the IC50 at Androgen receptor [3] stood at 23 nM. In addition, the concentration at 2 h in [4] amounted to 24000 nM; in data set [6], 190000 nM. Besides, the Ki on Androgen receptor [5] amounted to 3 nM.

The IC50 is the midpoint of a concentration-inhibition curve. By Ki is commonly meant a dissociation constant, usually derived from enzyme kinetics or from competition with a known ligand.
